Yeast eIF2B: eIF2B (yeast) activity modulation | S. cerevisiae eIF2B-epsilon R284H, GCN4-lacZ luminescence | 0.91% of 27,000 active | inhibition, % at 25 µM (by protocol);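 active means mutant luminescence inhibited past about 50% while wild type luminescence and mutant growth stay under set limits, limit read from the data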
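Material: yeast eIF2B-epsilon R284H mutant carrying GCN4–beta-galactosidase fusion. Medium: YPD yeast growth medium. Incubation: 16 h growth with compound at 30 °C, 90 min Beta-Glo step. Signal: Beta-Glo luminescence plus absorbance at 595 nm. Evaluation: % inhibition of reporter signal and growth versus controls. Doses: 25 µM single dose.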
A number is an active result; i = inactive. Only a selection was taken, and hits are over-represented in it overall.

SMILES	Yeast eIF2B
Cc1nn(CC(=O)NCc2cccc3ccccc23)c(=O)c2ccccc12	i
COc1ccccc1C1CC(c2ccccc2)Nc2ncnn21 (stereo not drawn)	i
CSc1nnc(-c2sc3cc(C(F)(F)F)cnc3c2-c2ccccc2)n1C	i
CCc1cc2c(SCC(=O)c3ccc(Cl)s3)ncnc2s1	i
CCC(C)Oc1cccc(OCCCCN2C(=O)NC(C)(C)C2=O)c1 (stereo not drawn)	50.7
CC(C)(C)NC(=O)c1ccc2c(c1)N(CC(=O)N1CCN(c3ccc(F)cc3)CC1)C(=O)C(C)(C)O2	i
Cc1ccc(NC(=O)c2oc3ccccc3c2NC(=O)c2ccc3c(c2)OCO3)cc1	i
O=C(CCC1=NS(=O)(=O)c2ccccc2N1)NC1CCCCCCC1	i
N#Cc1cc2c(nc1SCc1ccccc1)CCC2	i
COc1ccc(OCc2nn3c(-c4ccccn4)nnc3s2)cc1	i
O=C(CC(C(=O)N1CCc2ccccc21)n1ccnc1)N1CCc2ccccc2C1 (stereo not drawn)	i
CCOc1ccc(-n2nc3c(-n4ncc(C#N)c4N)nnc(C)c3c2C)cc1	i
CCC(=O)Nc1c2c(nn1-c1ccc(C)cc1C)CSC2	52.1
CC(NC(=O)CCC1COc2ccccc2O1)c1ccccc1 (stereo not drawn)	i
CSc1nc2ccccc2n1CC(=O)Nc1cc(C(F)(F)F)ccc1N1CCOCC1	i
CCOc1ccc(-c2n[nH]c(C)c2Oc2ccc(OC)cc2)c(O)c1	i
CCOC(=O)C1=C(C)N=C2SCCC(=O)N2[C@@H]1/C=C/c1ccccc1	i
CCCc1cc(=O)[nH]c(SCC(=O)c2cc(C)n(C(C)COC)c2C)n1 (stereo not drawn)	57.3
O=C1C2Sc3[nH]c(=O)sc3C(c3ccccc3)C2C(=O)N1c1ccc(Cl)cc1 (stereo not drawn)	i
COCC(C)n1c(C)cc(C(=O)COC(=O)c2nc3nc(C)cc(C)n3n2)c1C (stereo not drawn)	i
Nc1ccc2oc(CCc3ccccc3)nc2c1	52.9
Cc1ccc(SC/C(O)=C(\C#N)c2nc3ccccc3n2C)cc1	i
CCOc1cccc(-c2nnc3sc(COc4ccc(Cl)cc4)nn23)c1	i
COc1cc(/C=C/c2cc(OC(C)=O)c3ccccc3n2)c(OC(C)=O)c([N+](=O)[O-])c1	i
CCOC(=O)C1=C(CSc2nc3c(cc2C#N)CN(C)CC3)OC(N)=C(C#N)C1c1ccccc1 (stereo not drawn)	i
SMILES	Yeast eIF2B
COC(=O)c1ccc2c(=O)n(Cc3ccc4c(c3)OCO4)c(SCC(=O)N3CCCC3)nc2c1	i
Cc1cccc(NC(=O)CCN2C(=O)C3C4C=CC(C4)C3C2=O)c1 (stereo not drawn)	i
Cc1occc1-c1nnc(SCC(=O)Nc2ccccc2)n1C(C)c1ccccc1 (stereo not drawn)	i
COc1ccccc1-c1nnc2sc(COc3ccc(Cl)cc3)nn12	63.3
O=C(CC1NC(=O)NC1=O)NC1(C(=O)NC2CCCCC2)CCCCC1 (stereo not drawn)	i
CCOC(=O)C1=C(O)/C(=C\c2ccc(CNC(=O)C(=O)Nc3ccc(C)c(C)c3)o2)N=C1C	i
COc1ccc(CNc2cc(C)nc3ncnn23)c(OC)c1	i
CCCc1cc(=O)[nH]c(SCC(=O)Nc2cc3c(cc2C(C)=O)OCO3)n1	i
COC(=O)c1ccc(C(=O)OC)c(NC(=O)c2ocnc2C)c1	i
CCc1nc2c3cnn(-c4cc(Cl)ccc4C)c3ncn2n1	i
CCN(c1ccccc1)S(=O)(=O)c1ccc(F)cc1C	i
COc1ccc(S(=O)(=O)N(CCc2ccccc2)CC(=O)NC(C)C)cc1	i
NC(=O)NC(c1ccccc1)c1cccc2ccccc12 (stereo not drawn)	i
COc1ccc(S(=O)(=O)N2CCCCC2C(=O)O)cc1OC (stereo not drawn)	50.1
c1ccc2oc(CCc3nc4ccccc4o3)nc2c1	i
Cc1ccccc1-c1nc2cc(N)ccc2o1	i
CCOC(=O)COn1c(=O)c(=O)n(O)c2ccccc21	i
Cc1cc(N2CCN(c3ccccc3)CC2)n2nnnc2n1	i
CCOC(=O)C1=C(NC(=O)c2ccc(Br)o2)Nc2ccccc2N=C1	i
O=C(Cc1cccs1)Nc1nnc(COc2ccccc2)s1	i
COCCOC(=O)CC1=NC(=O)CS1	i
CCCS(=O)(=O)c1c(S(=O)(=O)CCC)c2cnccn2c1C(=O)c1ccc(Cl)cc1	i
C=CCNC(=O)C1CC(=O)N(c2ccc(OCC(=O)Nc3ccccc3)cc2)C1 (stereo not drawn)	i
CN(C)S(=O)(=O)c1ccc(NC(=O)c2c(F)cccc2Cl)cc1	i
Oc1ccccc1C1=Nc2ncnn2C(c2ccc(F)cc2)C1 (stereo not drawn)	i
SMILES	Yeast eIF2B
CC1CCCC(C)N1C(=O)CSc1nnc(C2CCCCC2)o1 (stereo not drawn)	i
COc1ccc(NC(=O)C2CCCCN2S(=O)(=O)c2ccc(F)cc2)c(OC)c1 (stereo not drawn)	i
O=C(CNS(=O)(=O)c1cccs1)N1CCc2ccccc2C1	i
Cc1ccc(-n2nc3c(c2NC(=O)c2c(-c4ccccc4Cl)noc2C)CSC3)cc1	i
Cc1ccc(NS(=O)(=O)c2ccc(OCC(=O)N3CCOCC3)cc2)cc1	i
O=C(Cn1c(=O)n(CCCC(=O)NC2CCCC2)c(=O)c2ccccc21)NCCC1=CCCCC1	i
O=C(Nc1nnc(COc2ccc(Cl)cc2)s1)c1cccs1	50.3
Cc1cccc(OCc2nnc(NC(=O)c3cccs3)s2)c1	i
Cc1cccc(C)c1OCc1nnc2c3cnn(C)c3ncn12	i
Cc1ccccc1-n1nc2c(c1NC(=O)c1c(-c3ccccc3Cl)noc1C)CSC2	i
COc1ccc(S(=O)(=O)N2CCCCC2C(=O)O)cc1 (stereo not drawn)	i
O=C1c2ccccc2C(=O)N1CCC1=CCCCC1	i
Cc1cc(NCc2ccc(F)cc2Cl)n2nnnc2n1	64.1
Cn1c(/C(C#N)=C(\O)CN2CCN(Cc3ccccc3)CC2)nc2ccccc21	64.5
Cc1ccccc1OCc1nc2c3cnn(C)c3ncn2n1	54.7
Cn1nnnc1Sc1nc(-c2cccnc2)nc2ccccc12	i
COc1ccc(N(C(=O)Cn2nnc3ccccc32)C(C(=O)NCc2ccco2)c2ccc(C)o2)cc1 (stereo not drawn)	i
Cn1c(CN2CCN(c3cccc(Cl)c3)CC2)nc2ccccc21	i
Cc1ccc(N2C(=O)C3C4C=CC(C4)C3C2=O)cc1C (stereo not drawn)	i
COc1cc(Cl)c(C)cc1NC(=O)CSc1nnc(-c2ccccn2)n1Cc1ccco1	i
Cc1cccc(N2C(=O)C3C4C=CC(C4)C3C2=O)c1 (stereo not drawn)	57.1
CC(C(=O)N1CCc2ccccc21)n1cccc1 (stereo not drawn)	i
CCCCNS(=O)(=O)c1ccc(NC(=O)c2c(-c3ccccc3Cl)noc2C)cc1	i
O=C(CC1Nc2ccccc2NC1=O)NC1CCCCC1 (stereo not drawn)	57.8
CC1(C)NC(=O)N(CCCCOc2ccc3ccccc3c2Cl)C1=O	i
CC1CCN(C(c2cccs2)c2nnnn2Cc2ccccc2)CC1 (stereo not drawn)	i
CC1(C)NC(=O)N(CCOCCOc2cccc(Oc3ccccc3)c2)C1=O	i
CN1CCc2nc(SCCOc3ccccc3)c(C#N)cc2C1	69.8
CC(=O)C(Sc1nc(-c2ccco2)nc2c1c(=O)n(C)c(=O)n2C)C(=O)N(C)C (stereo not drawn)	i
CCOC(=O)CC1=NC(=O)CS1	63.9

Screening data deposited in PubChem by PCMD.
